Experimental data taken from ChEMBL document CHEMBL2331458, “Examination of the mode of action of the almiramide family of natural products against the kinetoplastid parasite Trypanosoma brucei” (J Nat Prod, 2013).
The source made the active and inactive calls. The calls are words filed in the database; no cut-off is given here. Starred links: 1 amine or outer side, 2 acyl side, 3 side chain; linkers in the order of their positions; H or OH if unused. Non-standard residues stand in square brackets, D forms with d. Residues, ends and D or L forms follow the SMILES beside them. *: point of attachment. BODIPY(FL) = CC1=CC(C)=[N+]2C1=Cc1ccc(CCC(=O)*)n1[B-]2(F)F; Ethylenediamine = C(CN[*:2])N[*:1]; NMeF = CN[C@@H](Cc1ccccc1)C(=O)O; X1 = CN(CCCCCCCCC(=O)[*:2])[*:1]; Oct(7)enoyl = C=CCCCCCC(=O)*; NMeV = CN[C@H](C(=O)O)C(C)C; NMeA = CN[C@@H](C)C(=O)O

What was measured:
[1] = Drug uptake in 120 hrs post fertilized zebrafish embryo intestinal tract at 1 to 270 uM after 3 hrs by confocal microscopic analysis; assay type: ADME, Danio rerio; settings: in vivo
Method in brief: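 Zebrafish embryos at 48 and 120 h post fertilization were incubated with fluorescent probe or fluorophore control in methylene blue-free egg water at 270, 90, 30 and 0 µM, three embryos per treatment. Localization was imaged by confocal microscopy after 3 h.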

[2] = system: Trypanosoma brucei brucei; assay: Binding affinity to Trypanosoma brucei brucei 427-221 PEX11 at 50 uM by […] staining method
Method in brief: (§1)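 Procyclic trypanosomes spread on glass, dried, fixed in 70% EtOH, then permeabilized in PBS/0.2% Triton for 20 min and blocked in PBS/0.5% gelatin. Anti-aldolase (1:500, 1 h) marked glycosomes. Cells were then stained 1 h with probe (5 or 50 µM) plus Alexa 594 anti-rabbit and 100 ng/mL DAPI. Imaged by epifluorescence at 100× oil.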

[3] = system: Trypanosoma brucei brucei; assay: Binding affinity to Trypanosoma brucei brucei 427-221 GIM5 at 50 uM by […] staining method; method in brief: as §1
[4] = system: Trypanosoma brucei brucei; assay: Binding affinity to Trypanosoma brucei brucei 427-221 kinetoplast DNA at 5 uM after 1 hr by DAPI staining method; method in brief: as §1
[5] = Drug uptake in Trypanosoma brucei brucei 427-221 cytosol at 5 uM after 1 hr by DAPI staining method; assay type: ADME; method in brief: as §1
[6] = system: Trypanosoma brucei brucei; assay: Antiparasitic activity against Trypanosoma brucei brucei 427-221 assessed as growth inhibition up to 3.1 uM after 48 hrs by cellTiter-Glo assay; assay type: functional, organism-based
Method in brief: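 T. b. brucei 427-221 bloodstream forms, grown in HMI-9 with 10% FBS and 10% Serum Plus at 37 °C, 5% CO2. Seeded at 2×10^4/mL with DMSO-serially diluted compound (1% DMSO final) for 48 h. Thimerosal 2 µM final served as positive control. Viability read by CellTiter-Glo ATP luminescence; % inhibition normalized to controls, IC50 by curve fit.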

[7] = Drug uptake in Trypanosoma brucei brucei 427-221 nucleus at 5 uM after 1 hr by DAPI staining method; assay type: ADME; method in brief: as §1

For C=CCCCCCC(=O)N(C)[C@H](C(=O)N(C)[C@H](C(=O)N(C)[C@H](C(=O)N(C)[C@@H](C)C(=O)N(C)[C@@H](Cc1ccccc1)C(=O)N(C)CCCCCCCCC(=O)NCCNC(=O)CCC1=[N+]2C(=Cc3c(C)cc(C)n3[B-]2(F)F)C=C1)C(C)C)C(C)C)C(C)C ({Oct(7)enoyl}-[NMeV][NMeV][NMeV][NMeA][NMeF][X1]-{Ethylenediamine-BODIPY(FL)}), the Drug uptake [1] was “Not Active”, the Activity [2] was “Active” and the Activity [3] was “Active”. The Activity [4] was “inactive”, the Drug uptake [5] was “Active” and the Activity [6] was “Active”. The Drug uptake [7] was “Not Active”.
